From PubChem BioAssay
Diaphorase act – compounds boosting diaphorase resazurin reduction – biochemical, uHTS, resorufin fluorescence, counter-screen for diaphorase-coupled primary assays, primary screen; Diaphorase/resazurin coupled assay, 16 min; active compounds read high; 1 = vehicle wells, 0 = NADH-free wells; activation factor at 20 µM; actives 0.005% (n = 190,000);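 active means diaphorase activity raised at least twofold by the compound at 20 µM; inactive means activation factor below 2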
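test system = bacterial diaphorase enzyme (C. kluyveri) | quantity = enzyme 0.07 U/mL final | reagent = NADH substrate 0.114 mM plus resazurin dye 0.1 mM, final | incubation = 16 min enzyme reaction, ambient temperature | buffer or medium = HEPES pH 7.4 buffer with MgCl2 and Tween 20 | signal = fluorescence of resorufin, 544 nm excitation, 590 nm emission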
ATG4B inh – ATG4B protease inhibitors, primary screen, biochemical, fluorescence, uHTS. Cysteine protease ATG4B (Homo sapiens), Q9Y4P1. ATG4B cleavage of LC3-PLA2, NBD-HPC fluorescence, 1 h. inhibition, % at 8.33 µM. actives 0.51% (n = 340,000); in the data active means inhibition above about 40%
Target sequence (Q9Y4P1 whole entry, looked up): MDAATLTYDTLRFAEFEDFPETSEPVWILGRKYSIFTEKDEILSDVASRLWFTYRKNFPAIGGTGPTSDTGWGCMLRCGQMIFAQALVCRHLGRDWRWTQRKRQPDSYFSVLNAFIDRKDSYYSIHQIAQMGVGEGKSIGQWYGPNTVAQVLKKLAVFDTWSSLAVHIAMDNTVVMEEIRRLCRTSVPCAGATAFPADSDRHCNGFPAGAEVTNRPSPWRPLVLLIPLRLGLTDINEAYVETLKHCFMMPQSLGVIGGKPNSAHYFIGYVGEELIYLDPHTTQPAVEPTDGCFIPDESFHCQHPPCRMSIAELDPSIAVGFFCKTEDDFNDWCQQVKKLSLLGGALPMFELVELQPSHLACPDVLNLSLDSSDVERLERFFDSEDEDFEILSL
Fh CTSL1 inh – Fasciola hepatica cathepsin L1 inhibitors, primary screen, counter-screen for PFM18AAP inhibitor project, biochemical, QFRET, fluorogenic peptide substrate | recombinant F. hepatica cathepsin L1, Z-Leu-Arg-MCA fluorescence | inhibition, % at 5.96 µM | actives 0.49% (n = 300,000) | AID 1906, 2009;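 active means inhibition above the mean of all tested compounds plus 3 SD, set per screening campaign, cut at about 17% in these data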;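 further: 0% = plate median of test compound wells and 100% = 1 µM Z-Phe-Ala-diazomethylketone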
HKDC1 inh – HKDC1 hexokinase inhibitors, primary screen, biochemical, fluorescence, uHTS; Q2TB90; recombinant HKDC1, G6PDH/diaphorase resazurin coupled fluorescence; inhibition, % at 20 µM; actives 0.16% (n = 340,000); AID 493160, 2011;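 active means inhibition above about 35% when tested at 20 µM, limit read from the data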;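 further: plate controls were DMSO wells with enzyme for no effect and DMSO wells lacking enzyme for full effect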
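Test system: recombinant HKDC1 (HK5) hexokinase enzyme, produced in-house; Amount: enzyme 5 µg/mL final; Buffer or medium: Tris pH 8.0 buffer with MgCl2, Tween-20, BSA, BME; Reagent: glucose and ATP substrates; Doses: 20 µM test compound, 1% DMSO; Incubation: 90 min reaction incubation at room temperature, dark; Detection: resorufin fluorescence at 613 nm.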
Diaph inh CS – diaphorase inhibitors and chemical oxidizers, primary screen, counter-screen for diaphorase-coupled primary assays, biochemical, uHTS, resorufin fluorescence. diaphorase resazurin-to-resorufin fluorescence, NADH, 16 min; bacterial (C. kluyveri) enzyme, not human. inhibition, % at 20 µM. actives 0.69% (n = 190,000). AID 1217, 2008;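 active means primary screen inhibition at 20 µM above a set limit, cut at about 50% in these data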;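 further: plate controls were DMSO with full reaction for no effect and wells lacking NADH for full effect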
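Assay system: diaphorase enzyme from Clostridium kluyveri; Input: enzyme working solution with 0.14 U/mL diaphorase; Timing: 16 min at room temperature; Technique: resorufin fluorescence, excitation 544 nm, emission 590 nm; Benchmarks: positive control minus NADH, DMSO neutral control.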
The depositor's hits bear a star; nt = not tested or not shown. An excerpt weighted towards active compounds, which were near 1.4% of everything screened.

SMILES	Diaphorase act	ATG4B inh	Fh CTSL1 inh	HKDC1 inh	Diaph inh CS
Cc1cc(C)n(-c2nnc(N3CCN(c4ccc(F)cc4)CC3)nn2)n1	0.5	-4.3	3.8	-0.4	52.7*
O=C(NNC(=O)c1ccc(-c2ccc([N+](=O)[O-])cc2)o1)c1ccncc1	nt	-10.4	nt	1.8	nt
CN(Cc1nccn1C)C(=O)CC1C(=O)NCCN1Cc1ccc(F)cc1Cl (stereo not given)	nt	-0.3	1.1	-3.2	nt
CN(C)Cc1c(O)ccc2c3c(c(=O)oc12)CCCCC3	0.9	8.8	5.7	-3.2	8.3
COc1cc(CN2CCNC(=O)C2CC(=O)O)cc(OC)c1 (stereo not given)	0.2	4.9	-3.3	-9.2	84.6*
Cc1cccc(Cn2nnc3c2C(=O)c2ccccc2C3=O)c1	0.8	-5.1	18.9*	12.7	17.7
COc1ccc(C2CC(=O)N3CN(c4ccccc4F)CSC3=C2C#N)cc1OC (stereo not given)	0.5	-6.4	1.7	8.1	52.8*
CCN1CCn2c3c(c4cc(C)ccc42)CCCC31 (stereo not given)	1	1.8	0.5	-7.3	-0.9
Oc1c(Br)cc(Br)cc1C=NCc1ccc(F)cc1	0.7	73.8*	-2.0	14.3	26.0
Cc1nnc(SCc2cc(=O)[nH]c(=S)[nH]2)s1	0.4	1.3	-3.3	-1.7	64.1*
CC(NCCCOc1cccc2ccccc12)c1ccccc1 (stereo not given)	nt	-9.2	-7.9	8.9	nt
O=c1c(N2CCOCC2)coc2ccccc12	1.3	0.2	-4.3	6.2	-26.8
COc1cc(NC(=S)N2CCC(C(N)=O)CC2)cc(OC)c1	0.8	0.3	-0.8	-12.0	18.7
O=C(O)C1C(c2ccccc2)c2ccccc2C(O)C1CO (stereo not given)	nt	12.2	nt	5.7	nt
CCCCNC(=O)[C@H]1C[C@H]1[C@@H](O)[C@H](CO)NC(=O)[C@H](CC(C)C)NC(=O)OC(C)(C)C	nt	2.0	43.6*	-7.8	nt
CCCCNC(=O)Oc1cc(CCl)on1	0.3	nt	-4.8	nt	70.3*
O=C(Cc1csc(N2CCOCC2)n1)N/N=C/c1ccc(O)c(O)c1O	0.2	-5.6	nt	21.7	82.8*
CN(CC(=O)Nc1ccccc1Cl)C(=O)C1CCN(C(=O)c2ccc(F)cc2)CC1	nt	-7.9	nt	-4.5	nt
CCN(CC)C(=O)CC(c1ccccc1)c1ccco1 (stereo not given)	0.9	2.7	35.5*	-4.7	9.5
C=CCn1c(=S)sc2c(=O)[nH]cnc21	nt	-2.2	-1.5	-2.0	nt
Cc1cccc(/N=C/c2nc(-c3ccccc3Br)oc2O)n1	0.9	-0.5	66.7*	-5.3	13.4
COC(=O)Nc1ccc([N+](=O)[O-])cc1OC	0.9	-3.2	1.4	-9.3	14.4
Cc1cc(Br)cc2c1N(C)C(=O)C2(c1ccc(O)cc1)c1ccc(O)cc1	nt	-5.0	2.1	-0.8	nt
CCOc1ccc(C(Nc2cccnc2)c2cc(Cl)c3cccnc3c2O)cc1 (stereo not given)	0.7	3.2	1.7	-30.6	29.8
Cc1cc(F)ccc1S(=O)(=O)N(CC(=O)N1CCOCC1)CC(=O)N1CCOCC1	nt	1.6	nt	3.5	nt
SMILES	Diaphorase act	ATG4B inh	Fh CTSL1 inh	HKDC1 inh	Diaph inh CS
O=C(C1CCCN1S(=O)(=O)c1ccc(Cl)cc1)N1CCN(c2ccccc2)CC1 (stereo not given)	nt	-1.9	nt	-0.9	nt
Cc1ccc(OCCn2c(SCCO)nc3c(N)ncnc32)cc1	nt	1.6	-2.0	-2.1	nt
Cc1ccccc1C#N	nt	4.1	nt	-1.2	nt
CCN1CCCC1CNC(=O)c1cc2cc(F)ccc2[nH]1 (stereo not given)	nt	-9.5	-0.3	-6.3	nt
Cc1cccc(CC(=O)N2CCC(N3CCC(C(=O)N4CCOCC4)CC3)CC2)c1	0.4	-2.0	-0.7	-0.4	55.3*
CCN(CC)C(=O)CSc1nnc([C@@H](N)C(C)C)o1	nt	-4.1	32.7*	-5.4	nt
O=C(/C=C/c1ccc(O)cc1)c1ccc(NC2=C(N3CCCCC3)C(=O)c3ccccc3C2=O)cc1	0.6	5.7	32.8*	28.5	36.3
Cc1ccc(C(=O)N/N=C\C=C\c2ccc(Br)cc2)cn1	0.9	-8.6	2.6	10.6	5.1
CC(C)(C)OC(=O)N1CCC(C(=O)N[C@@H](Cc2ccccc2)C(=O)O)(c2ccccc2)CC1	1	-8.1	5.2	-14.9	4.4
COc1cc(NC(=S)N2CCC(C(N)=O)CC2)c(OC)cc1Cl	0.5	4.2	0.0	-0.9	54.8*
Cc1ccc(C)c(-n2c3nc(=O)n(C)c(=O)c-3cc3ccccc32)c1	nt	10.0	-1.7	3.1	nt
CC[n+]1c(C)sc2cc(C)ccc21	0.5	0.6	-2.0	-3.0	54.4*
Oc1ccc(Cl)cc1-c1cc(-c2ccccc2Cl)[nH]n1	0.8	34.6	1.1	-6.3	18.9
Cc1ccc2nc(C)cc(N3CCOCC3)c2c1	0.9	-1.9	8.4	-4.2	8.9
Cc1ccc(C(=O)Nc2ncc(C)s2)o1	0.9	-3.6	2.0	-2.5	6.0
S=C(Nc1ccc2nsnc2c1)N1CCCCC1	0.3	2.7	-0.1	2.5	66.2*
O=Cc1ccc(-c2cccc(C(=O)O)c2)o1	0.9	0.0	1.6	-6.8	6.5
O=C(CC(c1ccc(F)cc1)c1ccco1)N1CCOCC1 (stereo not given)	1	-5.5	15.2	-5.9	4.8
OCc1ccc(O)c2ncccc12	0.7	-7.5	1.8	-15.8	27.9
CC(C)NC(=O)c1sc(=S)n2c1[nH]c(=O)c1ccc(C(=O)NCCc3ccc(Cl)cc3)cc12	nt	5.4	-1.4	15.6	nt
CC(=O)NC(CC(=O)OCC(=O)N1CCc2ccccc21)c1ccccc1 (stereo not given)	nt	-9.6	-3.4	5.2	nt
COc1ccc(O)c(-c2cc(-c3ccccc3[N+](=O)[O-])[nH]n2)c1	0.8	18.8	-0.6	0.0	18.0
NS(=O)(=O)c1ccc(CNC(=O)c2csc3c2CCCC3)cc1	0.2	1.0	-6.2	-8.0	84.9*
CN(CC(=O)Nc1ccccc1C(F)(F)F)C(=O)Cc1ccc(S(=O)(=O)N2CCOCC2)s1	nt	-1.2	-3.4	-5.6	nt
CCCCCc1ccc(CC(=O)N2CCOCC2)cc1	nt	-2.0	2.0	-1.9	nt
COc1ccc(-c2nc3c(-c4ccccc4)cnn3cc2C)cc1F	0.8	0.4	20.3*	-6.1	15.3
CC(N=Cc1cccc(O)c1O)c1ccccc1 (stereo not given)	0.5	17.9	-2.6	11.1	50.6*
CC(C)(C)C(=O)Nc1ccccc1C(=O)N1CCCC1	0.9	-6.4	17.4*	-3.1	7.0
COc1cccc2c1NC(C(=O)O)C1CC=CC21 (stereo not given)	0.1	18.4	-5.3	12.4	92.6*
CCc1oc(C(=O)O)cc1CN(CC)CC	0.9	0.5	-1.5	4.2	7.8
